Among the data in the RNAGym collection of RNA variant scans (doi:10.1126/science.aae0568) are yeast fitness values, retold here.

This sample holds only a part of the variants without activity. Some results are limits rather than exact numbers.

First the molecules themselves.
B1: tRNA (parent)
chain: GUUCCGUUGGCGUAAUGGUAACGCGUCUCCCUCCUAAGGAGAAGACUGCGGGUUCGAGUCCCGUACGGAACG

Variants of B1 are the subject of this data set. Nature of the data set: yeast fitness relative to wild type (ratio to wild type); higher = fitter; tRNA-Arg(CCU), competitive growth, 37 C, YPD. In a few lines: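 Changes in genotype frequencies gave Darwinian fitness relative to wild type. Frequencies were read by 100-nucleotide paired-end sequencing of gene amplicons before and after pooled Saccharomyces cerevisiae strains, carrying tRNA-Arg(CCU) gene variants at the native locus, were competed in YPD at 37°C for 24 hours in six replicates. A genotype was kept only with ≥ 100 starting reads, and estimates < 0.5 were set to 0.5.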
Take GUUCCGUUGGCGUAAUGGUACCGCGUUUCCCUCCUAAGGAGAAGACUGCGGGUUCGGGUCCCGUACGGAACG: the yeast fitness is 0.79.
In the case of GUUCCGUUGGCGUAAUGGUACCGCGUUUCCCUCCUAAGGAGAAGACAGCGGGUUCGAGUCCCGUACGGAACG, the yeast fitness was determined as 0.545.
Next, GUUCCGUUGGCGUAAUGGUACCGCGUCUCCCUCCUAAGGAGAAGACUGCGGGUUCGAGUCCGGUACGGAACG: 0.723.
The figure for GUUCCGUUGGCGUAAUGGUACCGCGUCUCCCUCCUAAGGAGAAGACUGCGGGUUCGAGUCCAGUACGGAACG is 0.788; for GUUCCGUUGGCGUAAUGGUACCGCGUCUCCCUCCUAAGGAGAAGACUGCGGGUUCGAGUCCUGUACGGAACG it is 0.798; for GUUCCGUUGGCGUAAUGGUACCUCGUCUCCCUCCUAAGGAGAAGACUGCGGGUUCGAGUCCCGUACGGAACG it is 0.714.
The figure for GUUCCGUUGGCGUAAUGGUACCGCGUCUCCCUGCUAAGAAGAAGACUGCGGGUUCGAGUCCCGUACGGAACG is ≤ 0.5; for GUUCCGUUGGCGUAAUGGUACCGCGUCUCCCUCCUAAGGAGAACACUGCAGGUUCGGGUCCCGUACGCAACG it is ≤ 0.5; for GUUCCGUUGGCGUAAUGGUACCGCGUCUACCUCCUAAGGAGAAGACUGCGGAUUGGCGUCCCGUACGGCACG it is ≤ 0.5.
As for GUUCCGUUGGCGUAAUGGUACCGCGUCUCCCUCCUAAGGAGAAGACUGCGGGUUCGAGUCGGGUACGGAACG, the yeast fitness is ≤ 0.5.
Consider GUUCCGUUGGCGUAAUGGUACCGCGUCUCCCUCCUAAGGAGAAGACUGCGGGUUCAAGUCCCGUACGGAACG, for which the yeast fitness came out at 0.946.
Next, GUUCCGUUGGCGUAAUGGUACCGCGUCUCCCUCCUAAGGAGAAGACUGCGGGUUCGAGUCCUGUAUGGAACG: 0.533; GUUCCGUUGGCGUAAUGGUACCGCAUCUCACUCCUAUGGAGAAGACUGCGGGUUCGAGUCCCGUAAGGAACG: ≤ 0.5.
The figure for GUUCCGUUGGCGUAAUGGUACCGCGUUUCCCUCCUAAGGAGAAGAGUACGGGUUCGAGUCCGGUACGCAACG is ≤ 0.5.
Next, GUUCCGUUGGCGUAAUGGUACCGCGUCUUCGUCCUAAGGAGAUGACUGCGGGUUCGAGUCCCGUACGGAACG: 0.612.
On to GUUCCGUUGGCGUAAUGGUACCGCGUCUCCAUCCUAAGGAGAAGAAUGCGGGUCCGAGUCCCGUACGGAACG, for which the yeast fitness is ≤ 0.5.
GUUCCGUUGGCGUAAUGGUACCGCGUCUUCCUCCUAAGGAGAAGACUGCGGGUUCGCGUCCCGUACGGAACG: the yeast fitness was 0.558.
The figure for GUUCCGUUGGCGUAAUGGUACCGCCGCUCCCUCCUAAGGAGAAGACUGCGGGUUCGAGUCCAGUACGGAACG is ≤ 0.5.
The figure for GUUCCGUUGGCGUAAUGGUACCGCGUCUUCCUCCUAAGGAGAAGUCUGCGGGUUCGAGUCCCGUACGGAACG is 0.521.
The figure for GUUCCGUUGGCGUAAUGGUACCGCGUCUCCCUCCUAAGGAGAAGAUUGCGGGUUCGAGUCCCGUACGGAACG is 0.909; for GUUCCGUUGGCGUAAUGGUACCUCGUCUCCCUCCUAAGGAGAAGACUCCGGGUUCGAGUCCCGUACGGAACG it is ≤ 0.5.
For the variant GUUCCGUUGGCGUAAUGGUACCGCGUCUCGCUCCUAAGGAGAAGACUGCGGGUCGGAGUCCCGUACGGAGCG, the yeast fitness was ≤ 0.5.
In the case of GUUCCGUUGGCGUAAUGGUACCGCGUCUCCCUCCUAAGGAGAAGACUGCGGGUUCGAGUCACGUACGAAACG, the yeast fitness came to 0.515.
Take GUUCCGUUGGCGUAAUGGUACCGCGUCUCGCUCCUAAGGAGAAGACUGCGGGUUCGAGUCCCGUAAGGAACG: the yeast fitness is 0.572.
Consider GUUCCGUUGGCGUAAUGGUACCGCGUCUCCCUCCUAAGGAGAAGACUGCGGGUUCGACUCCCGUACGGAACG, for which the yeast fitness stood at 0.84.
The figure for GUUCCGUUGGCGUAAUGGUACCGCGUCUACCUCCUAAGGAGAAGACUGCGGCUUCGAGUCCCGUACGAAACG is 0.664; for GUUCCGUUGGCGUAAUGGUACCGCGUUUCCCUCCUAAGGAGAAGACUGCGGGUUCGACUCCGGUACGGAACG it is ≤ 0.5; for GUUCCGUUGGCGUAAUGGUACCGCGUCUCCCUCCUAAGGAGAAGACUCCGGGUUCGAGUCCCGUACGGAACG it is 0.788.
The figure for GUUCCGUUGGCGUAAUGGUACCGCGUCUCCCUCGUGAGGAGAAGAAUGCGGGUUCGAGUCCCGUAAGGAGCG is ≤ 0.5; for GUUCCGUUGGCGUAAUGGUACCGCGUUUCCCUUCUAAGGAGAAGACUGCGGGUUCGAGUCCCGUACGGAACG it is 0.544; for GUUCCGUUGGCGUAAUGGUACCGCGUCUCCCUCCUAAGGAGAAGACUGCGGGUUCGAGUCCCGUACCGAACG it is 0.654.
Next, GUUCCGUUGGCGUAAUGGUACCGCGUCUCCAUGCUAAGGAGAAGGCUACGGGUUCGAGUCCCGUUCGGAACG: ≤ 0.5.
As for GUUCCGUUGGCGUAAUGGUACCGCGUCUCCCUCCUAAGGAGAAGACUGCGGGUUCGACUCCCGUUCGGAACG, the yeast fitness is 0.521.
Next, GUUCCGUUGGCGUAAUGGUACCGCGUCUCACUCCUAAGGAGAAGACUGCGGGUUCGAGUCCUGUACGGAUCG: ≤ 0.5; GUUCCGUUGGCGUAAUGGUACCGCGUCUCCCUCCUAAGGAGAAGAUUGCGGGUUCGAGUCCCGUACAGAACG: 0.619.
The figure for GUUCCGUUGGCGUAAUGGUACCGCGUCUCCGUCCUAAGGAGAAGACUGCGGGUUCGAGUCCUGUACGGGACG is ≤ 0.5.
Regarding GUUCCGUUGGCGUAAUGGUACCGCGUCUCCCUCUUAAGGAGAAGACUGUGGGUUCGAGUCCCGUACGGAACG, the yeast fitness was ≤ 0.5.
